What was measured:
[1] = Brain pharmacokinetics after a single 1 mg/kg dose; type: in vivo, C57BL/6J mice; conditions: for Cmax / MRT last / Tmax / k el: C57BL/6J, mouse, 1 mg/kg; for brain drug targeting efficiency: from zero-infinity predicted AUC values
Summary of the method: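 Anaesthetized (zolazepam/xylazine i.p.) male C57BL/6J mice, n = 4 per time point, were dosed 1 mg/kg by i.v., s.c., i.p. or gavage. At 2.5–90 min, after cardiac blood sampling, they were transcardially perfused with saline. Brain and spinal cord were homogenized in equal weight-volume water, spiked with internal standard, deproteinized 1:3 with cold acetonitrile and quantified by LC–MS/MS. Per-time-point means were fitted with a two-compartment model.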

[2] = Plasma pharmacokinetics after a single 1 mg/kg dose; type: in vivo, C57BL/6J mice; conditions: for AUC / MRT last / k el: C57BL/6J, mouse, 1 mg/kg
Summary of the method: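 Male C57BL/6J mice (10–12 weeks; n = 4 per time point) under i.p. zolazepam 50 mg/kg plus xylazine 12 mg/kg received 1 mg/kg in 5% dextrose (37 °C) by tail-vein i.v., s.c., i.p. or gavage. Terminal cardiac-puncture blood was taken into EDTA at 2.5–90 min. Plasma was spiked with internal standard, acetonitrile-deproteinized and measured by LC–MS/MS. Mean levels were fitted two-compartmentally, with AUC by linear trapezoidal rule.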

[3] = brain, i.p. 1 mg/kg single dose
[4] = brain, i.v. 1 mg/kg single dose
[5] = brain, p.o. 1 mg/kg single dose
[6] = brain, s.c. 1 mg/kg single dose

CC(=O)N[C@@H](Cc1ccccc1)C(=O)N[C@H]1CCCNC(=O)[C@H](CCCNC(=N)N)NC(=O)[C@H](Cc2c[nH]c3ccccc23)NC(=O)[C@@H](CC2CCCCC2)NC(=O)[C@@H]2CCCN2C1=O [PMX53, Ac-Phe-[Orn-Pro-dCha-Trp-Arg]]
Cmax ([1]; brain, ip): 48.1 ng/g | MRT last ([1]; brain, ip): 40.8 min | Tmax ([1]; brain, ip): 10.4 min | k el ([1]; brain, ip): 0.0002 s⁻¹ | Cmax ([1]; brain, iv): 74.1 ng/g | MRT last ([1]; brain, iv): 42 min | k el ([1]; brain, iv): 0.0001 s⁻¹ | Cmax ([1]; brain, po): 77 ng/g | MRT last ([1]; brain, po): 40.8 min | Tmax ([1]; brain, po): 14.9 min | k el ([1]; brain, po): 0.000122 s⁻¹ | Cmax ([1]; brain, sc): 120 ng/g | MRT last ([1]; brain, sc): 42 min | Tmax ([1]; brain, sc): 19.9 min | k el ([1]; brain, sc): 0.000189 s⁻¹ | Alpha (hybrid first-order rate constant, distribution phase) [1, 3]: 9.22 h⁻¹ | Beta (hybrid first-order rate constant, elimination phase) [1, 3]: 0.30 h⁻¹ | CLD2_F (apparent total clearance of the drug after administration) [1, 3]: 25.61 ng/(min ng/g) | CL_F (apparent total body clearance of the drug) [1, 3]: 3.77 ng/(min ng/g) | K01 (absorption rate constant) [1, 3]: 9.06 h⁻¹ | K12 (distribution rate constant) [1, 3]: 4.92 h⁻¹ | K21 (redistribution rate constant) [1, 3]: 3.87 h⁻¹ | V1_F (apparent volume of central compartment) [1, 3]: 0.31 μg/(ng/g) | V2_F (apparent volume of peripheral compartment) [1, 3]: 0.40 μg/(ng/g) | Alpha (hybrid first-order rate constant, distribution phase) [1, 4]: 35.52 h⁻¹ | Beta (hybrid first-order rate constant, elimination phase) [1, 4]: 0.20 h⁻¹ | CLD2_F (apparent total clearance of the drug after administration) [1, 4]: 107.59 ng/(min ng/g) | CL_F (apparent total body clearance of the drug) [1, 4]: 2.43 ng/(min ng/g) | K12 (distribution rate constant) [1, 4]: 15.95 h⁻¹ | K21 (redistribution rate constant) [1, 4]: 19.41 h⁻¹ | V1_F (apparent volume of central compartment) [1, 4]: 0.40 μg/(ng/g) | V2_F (apparent volume of peripheral compartment) [1, 4]: 0.33 μg/(ng/g) | Vss (apparent volume of distribution at a steady state) [1, 4]: 0.74 μg/(ng/g) | Alpha (hybrid first-order rate constant, distribution phase) [1, 5]: 1.68 h⁻¹ | Beta (hybrid first-order rate constant, elimination phase) [1, 5]: 0.26 h⁻¹ | CLD2_F (apparent total clearance of the drug after administration) [1, 5]: 2.68 ng/(min ng/g) | CL_F (apparent total body clearance of the drug) [1, 5]: 2.28 ng/(min ng/g) | K01 (absorption rate constant) [1, 5]: 11.20 h⁻¹ | K12 (distribution rate constant) [1, 5]: 0.51 h⁻¹ | K21 (redistribution rate constant) [1, 5]: 0.99 h⁻¹ | V1_F (apparent volume of central compartment) [1, 5]: 0.31 μg/(ng/g) | V2_F (apparent volume of peripheral compartment) [1, 5]: 0.16 μg/(ng/g) | Alpha (hybrid first-order rate constant, distribution phase) [1, 6]: 3.48 h⁻¹ | Beta (hybrid first-order rate constant, elimination phase) [1, 6]: 0.41 h⁻¹ | CLD2_F (apparent total clearance of the drug after administration) [1, 6]: 2.91 ng/(min ng/g) | CL_F (apparent total body clearance of the drug) [1, 6]: 1.75 ng/(min ng/g) | K01 (absorption rate constant) [1, 6]: 5.81 h⁻¹ | K12 (distribution rate constant) [1, 6]: 1.13 h⁻¹ | K21 (redistribution rate constant) [1, 6]: 2.07 h⁻¹ | V1_F (apparent volume of central compartment) [1, 6]: 0.15 μg/(ng/g) | V2_F (apparent volume of peripheral compartment) [1, 6]: 0.08 μg/(ng/g) | brain drug targeting efficiency ([1]; i.p. 1 mg/kg): 0.71 | brain drug targeting efficiency ([1]; p.o. 1 mg/kg): 8.21 | brain drug targeting efficiency ([1]; s.c. 1 mg/kg): 1.37 | AUC ([2]; ip): 1800 ng·h/mL | MRT last ([2]; ip): 27.4 min | k el ([2]; ip): 0.00114 s⁻¹ | AUC ([2]; iv): 2510 ng·h/mL | MRT last ([2]; iv): 13.2 min | k el ([2]; iv): 0.00193 s⁻¹ | AUC ([2]; po): 227 ng·h/mL | MRT last ([2]; po): 32.6 min | k el ([2]; po): 0.000711 s⁻¹ | AUC ([2]; sc): 2240 ng·h/mL | MRT last ([2]; sc): 38.8 min | k el ([2]; sc): 0.000592 s⁻¹ | Alpha (hybrid first-order rate constant, distribution phase) ([2]; i.p. 1 mg/kg single dose): 0.07 min⁻¹ | Beta (hybrid first-order rate constant, elimination phase) ([2]; i.p. 1 mg/kg single dose): 0.03 min⁻¹ | CLD2_F (apparent total clearance of the drug from plasma after administration) ([2]; i.p. 1 mg/kg single dose): <0.01 µL/min | CL_F (apparent total body clearance of the drug from plasma) ([2]; i.p. 1 mg/kg single dose): 0.16 µL/min | K01 (absorption rate constant) ([2]; i.p. 1 mg/kg single dose): 4.29 h⁻¹ | K12 (distribution rate constant) ([2]; i.p. 1 mg/kg single dose): <0.001 h⁻¹ | K21 (redistribution rate constant) ([2]; i.p. 1 mg/kg single dose): 2.00 h⁻¹ | V1_F (apparent volume of central compartment) ([2]; i.p. 1 mg/kg single dose): <0.01 mL | V2_F (apparent volume of peripheral compartment) ([2]; i.p. 1 mg/kg single dose): <0.01 mL | Alpha (hybrid first-order rate constant, distribution phase) ([2]; i.v. 1 mg/kg single dose): 0.20 min⁻¹ | Beta (hybrid first-order rate constant, elimination phase) ([2]; i.v. 1 mg/kg single dose): 0.05 min⁻¹
